Experiments:
Type in all cases: functional
Settings in all cases: read-out: GI
UO-31 = test: Antitumor activity against human UO-31 cells assessed as growth inhibition at 10 uM relative to control
How it was run: (§1)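 Drug exposure 48 h at 37 °C, 5% CO2. Adherent cells fixed with cold TCA (10% final), suspension cells with TCA (16% final). Stained with 0.4% SRB in 1% acetic acid, dissolved in 10 mM Tris, A515. Growth relative to time-zero and untreated control.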

HCT-116 = test: Antitumor activity against human HCT-116 cells assessed as growth inhibition at 10 uM relative to control
How it was run: (§2)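 After drug addition, plates were incubated 48 h at 37 °C under 5% CO2. Adherent cells were fixed with cold TCA (10% final, 60 min, 4 °C) and suspension cells with 16% final TCA. Staining used 0.4% SRB in 1% acetic acid, solubilized in 10 mM trizma, read at A515. Percent growth was calculated from time-zero, control and treated absorbances.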

SF-539 = test: Antitumor activity against human SF-539 cells assessed as growth inhibition at 10 uM relative to control; how it was run: as §2
Malme-3M = test: Antitumor activity against human Malme-3M cells assessed as growth inhibition at 10 uM relative to control; how it was run: as §2
T47D = test: Antitumor activity against human T47D cells assessed as growth inhibition at 10 uM relative to control; how it was run: as §1
NCI-H322M = test: Antitumor activity against human NCI-H322M cells assessed as growth inhibition at 10 uM relative to control; how it was run: as §2
MDA-MB-468 = test: Antitumor activity against human MDA-MB-468 cells assessed as growth inhibition at 10 uM relative to control; how it was run: as §2
Hs-578T = test: Antitumor activity against human Hs-578T cells assessed as growth inhibition at 10 uM relative to control; how it was run: as §2
SW-620 = test: Antitumor activity against human SW-620 cells assessed as growth inhibition at 10 uM relative to control; how it was run: as §1
HCT-15 = test: Antitumor activity against human HCT-15 cells assessed as growth inhibition at 10 uM relative to control; how it was run: as §2
SK-MEL-5 = test: Antitumor activity against human SK-MEL-5 cells assessed as growth inhibition at 10 uM relative to control; how it was run: as §1
CAKI-1 = test: Antitumor activity against human CAKI-1 cells assessed as growth inhibition at 10 uM relative to control; how it was run: as §2
SNB-19 = test: Antitumor activity against human SNB-19 cells assessed as growth inhibition at 10 uM relative to control; how it was run: as §1
HT-29 = test: Antitumor activity against human HT-29 cells assessed as growth inhibition at 10 uM relative to control; how it was run: as §2
IGROV-1 = test: Antitumor activity against human IGROV-1 cells assessed as growth inhibition at 10 uM relative to control; how it was run: as §2
RPMI-8226 = test: Antitumor activity against human RPMI-8226 cells assessed as growth inhibition at 10 uM relative to control; how it was run: as §2
OVCAR-3 = test: Antitumor activity against human OVCAR-3 cells assessed as growth inhibition at 10 uM relative to control; how it was run: as §2
MCF7 = test: Antitumor activity against human MCF7 cells assessed as growth inhibition at 10 uM relative to control; how it was run: as §2
NCI-H522 = test: Antitumor activity against human NCI-H522 cells assessed as growth inhibition at 10 uM relative to control; how it was run: as §2
SNB-75 = test: Antitumor activity against human SNB-75 cells assessed as growth inhibition at 10 uM relative to control; how it was run: as §1
U-251 = test: Antitumor activity against human U-251 cells assessed as growth inhibition at 10 uM relative to control; how it was run: as §1
MDA-MB-435 = test: Antitumor activity against human MDA-MB-435 cells assessed as growth inhibition at 10 uM relative to control; how it was run: as §2
NCI-H460 = test: Antitumor activity against human NCI-H460 cells assessed as growth inhibition at 10 uM relative to control; how it was run: as §2
CCRF-CEM = test: Antitumor activity against human CCRF-CEM cells assessed as growth inhibition at 10 uM relative to control; how it was run: as §2
MDA-MB-231 = test: Antitumor activity against human MDA-MB-231 cells assessed as growth inhibition at 10 uM relative to control; how it was run: as §2
HL-60 = test: Antitumor activity against human HL-60 cells assessed as growth inhibition at 10 uM relative to control; how it was run: as §2
NCI-H226 = test: Antitumor activity against human NCI-H226 cells assessed as growth inhibition at 10 uM relative to control; how it was run: as §2
RXF 393 = test: Antitumor activity against human RXF 393 cells assessed as growth inhibition at 10 uM relative to control; how it was run: as §2
HOP-62 = test: Antitumor activity against human HOP-62 cells assessed as growth inhibition at 10 uM relative to control; how it was run: as §2
HCC 2998 = test: Antitumor activity against human HCC 2998 cells assessed as growth inhibition at 10 uM relative to control; how it was run: as §2
KM12 = test: Antitumor activity against human KM12 cells assessed as growth inhibition at 10 uM relative to control; how it was run: as §2
K562 = test: Antitumor activity against human K562 cells assessed as growth inhibition at 10 uM relative to control; how it was run: as §2
COLO 205 = test: Antitumor activity against human COLO 205 cells assessed as growth inhibition at 10 uM relative to control; how it was run: as §2
NCI-H23 = test: Antitumor activity against human NCI-H23 cells assessed as growth inhibition at 10 uM relative to control; how it was run: as §2
EKVX = test: Antitumor activity against human EKVX cells assessed as growth inhibition at 10 uM relative to control; how it was run: as §2
SR = test: Antitumor activity against human SR cells assessed as growth inhibition at 10 uM relative to control; how it was run: as §1
LOX IMVI = test: Antitumor activity against human LOX IMVI cells assessed as growth inhibition at 10 uM relative to control; how it was run: as §2
A549 = test: Antitumor activity against human A549 cells assessed as growth inhibition at 10 uM relative to control; how it was run: as §2
SK-MEL-2 = test: Antitumor activity against human SK-MEL-2 cells assessed as growth inhibition at 10 uM relative to control; how it was run: as §2
OVCAR-8 = test: Antitumor activity against human OVCAR-8 cells assessed as growth inhibition at 10 uM relative to control; how it was run: as §2
786-0 = test: Antitumor activity against human 786-0 cells assessed as growth inhibition at 10 uM relative to control; how it was run: as §2
OVCAR-5 = test: Antitumor activity against human OVCAR-5 cells assessed as growth inhibition at 10 uM relative to control; how it was run: as §2
BT-549 = test: Antitumor activity against human BT-549 cells assessed as growth inhibition at 10 uM relative to control; how it was run: as §2
SN12C = test: Antitumor activity against human SN12C cells assessed as growth inhibition at 10 uM relative to control; how it was run: as §1
MOLT-4 = test: Antitumor activity against human MOLT-4 cells assessed as growth inhibition at 10 uM relative to control; how it was run: as §2
SK-MEL-28 = test: Antitumor activity against human SK-MEL-28 cells assessed as growth inhibition at 10 uM relative to control; how it was run: as §1

With Cc1cc(C)n(-c2nc(-c3ccc(Cl)cc3)c(C#N)c(N3CCOCC3)n2)n1 the inhibition of growth at 10 µM (UO-31) was 45.2%, the inhibition of growth at 10 µM (HCT-116) was 17% and the inhibition of growth at 10 µM (SF-539) was 16%. It also gave an inhibition of growth at 10 µM (Malme-3M) of under 1%, an inhibition of growth at 10 µM (T47D) of 22.1% and an inhibition of growth at 10 µM (NCI-H322M) of under 1%. For the same compound, the inhibition of growth at 10 µM (MDA-MB-468) was under 1%, the inhibition of growth at 10 µM (Hs-578T) was 12.3% and the inhibition of growth at 10 µM (SW-620) was under 1%. It also gave an inhibition of growth at 10 µM (HCT-15) of under 1%, an inhibition of growth at 10 µM (SK-MEL-5) of 14.5% and an inhibition of growth at 10 µM (CAKI-1) of 28.1%. For the same compound, the inhibition of growth at 10 µM (SNB-19) was 14.2%, the inhibition of growth at 10 µM (HT-29) was under 1% and the inhibition of growth at 10 µM (IGROV-1) was 23.4%. For the same compound, the inhibition of growth at 10 µM (RPMI-8226) was 15.4%, the inhibition of growth at 10 µM (OVCAR-3) was 12.1% and the inhibition of growth at 10 µM (MCF7) was under 16%. For the same compound, the inhibition of growth at 10 µM (NCI-H522) was 14.3%, the inhibition of growth at 10 µM (SNB-75) was 40.1% and the inhibition of growth at 10 µM (U-251) was under 1%. The inhibition of growth at 10 µM (MDA-MB-435) was under 1%, the inhibition of growth at 10 µM (NCI-H460) was under 1% and the inhibition of growth at 10 µM (CCRF-CEM) was under 1%. The inhibition of growth at 10 µM (MDA-MB-231) was 28.8%, the inhibition of growth at 10 µM (HL-60) was under 1% and the inhibition of growth at 10 µM (NCI-H226) was 14%. It also gave an inhibition of growth at 10 µM (RXF 393) of 30.5%, an inhibition of growth at 10 µM (HOP-62) of 19.9% and an inhibition of growth at 10 µM (HCC 2998) of under 1%. For the same compound, the inhibition of growth at 10 µM (KM12) was under 1%, the inhibition of growth at 10 µM (K562) was under 1% and the inhibition of growth at 10 µM (COLO 205) was 18.9%. The inhibition of growth at 10 µM (NCI-H23) was 16%, the inhibition of growth at 10 µM (EKVX) was 34.9% and the inhibition of growth at 10 µM (SR) was under 1%. For the same compound, the inhibition of growth at 10 µM (LOX IMVI) was 20.1%, the inhibition of growth at 10 µM (A549) was under 1% and the inhibition of growth at 10 µM (SK-MEL-2) was under 1%. For the same compound, the inhibition of growth at 10 µM (OVCAR-8) was under 1%, the inhibition of growth at 10 µM (786-0) was 15.2% and the inhibition of growth at 10 µM (OVCAR-5) was under 1%. The inhibition of growth at 10 µM (BT-549) was 30.5%, the inhibition of growth at 10 µM (SN12C) was 12.8% and the inhibition of growth at 10 µM (MOLT-4) was 13.3%. The inhibition of growth at 10 µM (SK-MEL-28) was under 1%.

Compound N#Cc1c(-c2ccc(Cl)cc2)nc(NN2C(=O)c3ccccc3C2=O)nc1N1CCOCC1 has an inhibition of growth at 10 µM (UO-31) of 15.6%, an inhibition of growth at 10 µM (HCT-116) of under 1% and an inhibition of growth at 10 µM (SF-539) of under 1%. For the same compound, the inhibition of growth at 10 µM (Malme-3M) was under 1%, the inhibition of growth at 10 µM (T47D) was under 1% and the inhibition of growth at 10 µM (NCI-H322M) was under 1%. For the same compound, the inhibition of growth at 10 µM (MDA-MB-468) was under 1%, the inhibition of growth at 10 µM (Hs-578T) was under 1% and the inhibition of growth at 10 µM (SW-620) was under 1%. It also gave an inhibition of growth at 10 µM (HCT-15) of under 1%, an inhibition of growth at 10 µM (SK-MEL-5) of under 1% and an inhibition of growth at 10 µM (CAKI-1) of under 1%. For the same compound, the inhibition of growth at 10 µM (SNB-19) was under 1%, the inhibition of growth at 10 µM (HT-29) was under 1% and the inhibition of growth at 10 µM (IGROV-1) was under 1%. It also gave an inhibition of growth at 10 µM (RPMI-8226) of under 1%, an inhibition of growth at 10 µM (OVCAR-3) of under 1% and an inhibition of growth at 10 µM (MCF7) of 1%. It also gave an inhibition of growth at 10 µM (NCI-H522) of under 1%, an inhibition of growth at 10 µM (SNB-75) of 15.4% and an inhibition of growth at 10 µM (U-251) of under 1%. It also gave an inhibition of growth at 10 µM (MDA-MB-435) of under 1%, an inhibition of growth at 10 µM (NCI-H460) of under 1% and an inhibition of growth at 10 µM (CCRF-CEM) of under 1%. For the same compound, the inhibition of growth at 10 µM (MDA-MB-231) was under 1%, the inhibition of growth at 10 µM (HL-60) was under 1% and the inhibition of growth at 10 µM (NCI-H226) was under 1%. The inhibition of growth at 10 µM (RXF 393) was under 1%, the inhibition of growth at 10 µM (HOP-62) was under 1% and the inhibition of growth at 10 µM (HCC 2998) was under 1%. It also gave an inhibition of growth at 10 µM (KM12) of under 1%, an inhibition of growth at 10 µM (K562) of under 1% and an inhibition of growth at 10 µM (COLO 205) of under 1%. The inhibition of growth at 10 µM (NCI-H23) was under 1%, the inhibition of growth at 10 µM (EKVX) was under 1% and the inhibition of growth at 10 µM (SR) was 16%. For the same compound, the inhibition of growth at 10 µM (LOX IMVI) was under 1%, the inhibition of growth at 10 µM (A549) was under 1% and the inhibition of growth at 10 µM (SK-MEL-2) was under 1%. For the same compound, the inhibition of growth at 10 µM (OVCAR-8) was under 1%, the inhibition of growth at 10 µM (786-0) was under 1% and the inhibition of growth at 10 µM (OVCAR-5) was under 1%. For the same compound, the inhibition of growth at 10 µM (BT-549) was under 1%, the inhibition of growth at 10 µM (SN12C) was under 1% and the inhibition of growth at 10 µM (MOLT-4) was under 1%. For the same compound, the inhibition of growth at 10 µM (SK-MEL-28) was under 1%.

— ChEMBL document CHEMBL5376013, “Design, synthesis and biological evaluation of novel morpholinopyrimidine-5-carbonitrile derivatives as dual PI3K/mTOR inhibitors” (RSC Med Chem, 2024)
